Compounds with a hit are over-represented: about 2.3% of the library has one in this group of screens.
TRPC6 inhibitor: blocks the mouse TRPC6 cation channel | AID 2553 | HEK293-TRPC6, membrane potential dye, ACh-evoked depolarization; stronger effect = lower value | Q61143 | actives 1.1% (n = 310,000) | B-score at 10 µM;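 active = B-score under library mean minus 3 SD, initial fluorescence not abnormally high, positive integrated signal ratio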;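 note: B-score derived from integrated fluorescence ratio over the kinetic read; more negative B-score means stronger inhibition of depolarization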
Target sequence (Q61143 whole entry, looked up): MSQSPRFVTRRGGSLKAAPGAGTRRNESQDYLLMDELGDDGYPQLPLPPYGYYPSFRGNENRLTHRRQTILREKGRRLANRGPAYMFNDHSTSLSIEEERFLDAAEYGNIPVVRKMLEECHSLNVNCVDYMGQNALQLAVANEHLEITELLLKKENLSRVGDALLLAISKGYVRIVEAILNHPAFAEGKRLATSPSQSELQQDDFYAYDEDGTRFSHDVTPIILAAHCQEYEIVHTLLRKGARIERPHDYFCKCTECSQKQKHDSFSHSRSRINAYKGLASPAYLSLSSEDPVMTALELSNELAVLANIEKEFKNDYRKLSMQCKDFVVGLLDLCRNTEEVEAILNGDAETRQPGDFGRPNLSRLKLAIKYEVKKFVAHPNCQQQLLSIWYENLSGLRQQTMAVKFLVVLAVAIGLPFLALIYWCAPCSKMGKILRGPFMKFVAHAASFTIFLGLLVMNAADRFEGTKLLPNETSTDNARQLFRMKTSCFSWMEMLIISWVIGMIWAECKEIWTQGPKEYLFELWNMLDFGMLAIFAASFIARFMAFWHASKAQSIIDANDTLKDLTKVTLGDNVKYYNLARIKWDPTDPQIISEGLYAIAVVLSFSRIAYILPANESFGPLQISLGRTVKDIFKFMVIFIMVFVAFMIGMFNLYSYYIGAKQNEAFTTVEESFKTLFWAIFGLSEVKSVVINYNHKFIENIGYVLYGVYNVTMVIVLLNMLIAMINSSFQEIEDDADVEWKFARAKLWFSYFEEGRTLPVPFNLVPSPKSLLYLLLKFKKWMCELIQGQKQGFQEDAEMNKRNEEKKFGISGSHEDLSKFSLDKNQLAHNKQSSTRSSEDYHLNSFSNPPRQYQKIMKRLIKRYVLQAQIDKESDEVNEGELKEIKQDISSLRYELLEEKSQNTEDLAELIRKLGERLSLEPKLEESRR
TRPC4 PAM: allosterically enhances the mouse TRPC4 cation channel. Q9QUQ5. HEK293 TRPC4beta/mu-opioid, DAMGO EC20, Fluo-4 Ca2+ flux; stronger effect = higher value. B-score at 10 µM. actives 0.42% (n = 310,000);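 active = B-score of calcium response area above 5 SD of library B-scores, with initial fluorescence ratio within 5 SD of library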
TRPC4 act: activators of mouse TRPC4 channel. HEK293 TRPC4beta/mu-opioid, Fluo4 calcium fluorescence; stronger effect = higher value. actives 0.49% (n = 310,000). Q9QUQ5. AID 2237. B-score at 10 µM;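 active = B-score above 5 SD of library B-scores, and initial fluorescence ratio not above library mean plus 5 SD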;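 note: positive B-score marks a calcium rise read as TRPC4 activation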
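Material: TRPC4beta and mu-opioid receptor HEK293 stable cells | Incubation: 45 min room-temperature Fluo4 loading, 110 s read | Detection: Kinetic Fluo4 calcium fluorescence | Measure: Integrated baseline-normalised fluorescence ratio, converted to per-well B score | Benchmarks: Low control buffer alone, high control maximal DAMGO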
TRPC4 inh: inhibitors of mouse TRPC4 channel. Q9QUQ5. HEK293 TRPC4beta/mu-opioid, DAMGO-evoked Fluo4 calcium flux; stronger effect = lower value. B-score at 10 µM. actives 0.39% (n = 300,000). AID 2247;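 active = B-score over 3 SD under the library average, no early fluorescence shift, positive overall ratio signal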
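System: stable TRPC4beta/mu-opioid receptor HEK293 cells; Dosing: single-point compound dosing; Measured by: Fluo4 Ca2+ flux fluorescence; Read-out basis: per-well B score of integrated baseline-normalized Fluo4 ratio.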
TRPC6 activator: activators of mouse TRPC6 channel. Q61143. HEK293-TRPC6 membrane potential dye fluorescence; stronger effect = higher value. B-score at 10 µM. actives 0.13% (n = 310,000);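 active = B-score of the integrated fluorescence ratio above library mean plus 3 SD, and starting fluorescence ratio within library mean plus 5 SD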;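 note: higher score means more depolarization so channel activation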
TRPC4 spec 2: mouse TRPC4 off-target activity of TRPC6 inhibitors, second screen; shares compounds with TRPC6 inhibitor; HEK293 TRPC4/MOR, membrane potential dye fluorescence; channel activated by saturating DAMGO dose; inhibition, % at 10 µM; actives 42% (n = 920); AID 2776;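 active = compounds whose fluorescence signal differed from control wells by over 3 SD, either direction, in both duplicate plates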
TRPC4 spec: selectivity of TRPC6 inhibitors: effect on mouse TRPC4; AID 2777; shares compounds with TRPC6 inhibitor; actives 61% (n = 920); HEK293 TRPC4/mu-opioid, membrane potential fluorescence; activity change, negative = inhibition, % at 10 µM;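 active = rise or fall in signal beyond 3 SD of buffer-only wells in both replicate plates, either sign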;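 note: integrated kinetic ratio of fluorescence range over baseline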
HEK293 MPD ctr 2-1: second check of TRPC6 inhibitor effects in parental HEK293 cells; shares compounds with TRPC6 inhibitor; parental HEK293 membrane potential dye fluorescence; maximal acetylcholine challenge after compound addition; signal change vs control, % at 10 µM; actives 31% (n = 920);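 active = membrane potential signal moving either way by over 3 SD of the maximum-effect control, in both duplicate plates, meaning non-specific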
HEK293 MPD ctr-1: checks TRPC6 inhibitor effects in parental HEK293 cells; parental HEK293 membrane potential dye fluorescence; AID 2780; shares compounds with TRPC6 inhibitor; actives 60% (n = 920); membrane potential signal change, % at 10 µM;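 active = membrane potential signal shifting up or down by more than 3 SD of buffer-only wells, on both duplicate plates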
HEK293 MPD ctr-2: checks TRPC6 modulator effects in parental HEK293 cells; shares compounds with TRPC6 inhibitor; membrane potential dye fluorescence; membrane potential signal change, % at 10 µM; actives 51% (n = 2,400);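 active = membrane potential signal moves up or down beyond 5 SD from buffer-only wells, on both duplicate plates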
HEK293 MPD ctr 2-2: second counter-screen for TRPC6 modulators: effect in parental HEK293 cells; shares compounds with TRPC6 inhibitor; membrane potential dye fluorescence; after compound, maximal acetylcholine stimulation; inhibition, % at 10 µM; actives 14% (n = 2,400); AID 488926;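 active = membrane potential signal drops by more than 5 SD from the mean control signal, in both duplicate plates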
TRPC4/MOR mod: selectivity of TRPC6 modulators against mouse TRPC4 | percent change from control (negative = decrease, positive = increase), % at 10 µM | actives 69% (n = 2,400) | AID 488927 | HEK293 TRPC4/mu-opioid, membrane potential fluorescence | shares compounds with TRPC6 inhibitor;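 active = membrane potential signal moved up or down beyond 5 SD of buffer control wells, in both duplicate plates, actives on both sides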
TRPC4 ctr inh 2: mouse TRPC4 off-target activity of TRPC6 modulators, second screen; inhibition, % at 10 µM; HEK293 TRPC4/mu-opioid, membrane potential dye fluorescence; stimulated with maximal-effect DAMGO; actives 55% (n = 2,400); shares compounds with TRPC6 inhibitor;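 active = drop in membrane potential signal beyond 5 SD of the control wells in both duplicate plates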;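 note: TRPC4 counter screen for TRPC6 hits run under conditions tuned for TRPC6 not TRPC4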
TRPC6 inh conf: mouse TRPC6 inhibitor confirmation. HEK293-TRPC6, membrane potential dye, ACh-evoked depolarization. shares compounds with TRPC6 inhibitor. inhibition, % at 10 µM. actives 43% (n = 3,300);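 active = fluorescence ratio falls more than 5 SD below the full-stimulation control mean, in both duplicate runs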;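 note: integrated fluorescence ratio of peak minus minimum over baseline after agonist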
TRPC6 act confirm: confirmation of mouse TRPC6 activators | shares compounds with TRPC6 inhibitor | HEK293-TRPC6 membrane potential dye fluorescence, FDSS | activation, % at 10 µM | actives 11% (n = 2,800) | AID 488961;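 active = ratio signal rise beyond 5 SD above unstimulated control wells' mean, seen in both duplicate runs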
Each line names hits and unclear results; the compound was inactive in the other large screens (follow-up assays come after a bar, where shown).

CC1CCN(CC(C)CNC(=O)c2cc(-c3ccccn3)nc3ccccc23)CC1 (centres undefined)	TRPC6 inhibitor -8.58 | TRPC4 spec 2 70.0% | TRPC4 spec inactive | HEK293 MPD ctr 2-1 208.5% | HEK293 MPD ctr-1 inactive | TRPC6 inh conf inactive | TRPC6 act confirm inactive
O=C(CN1CCN(C(c2ccccc2)c2ccccc2)CC1)N1CCN(c2ccccc2)CC1	none
Cc1ccc(S(=O)(=O)NCc2ccco2)cc1C(N)=O	none
O=C(NCCCN1CCCC1)c1ccc2c(c1)N(Cc1ccccc1)CCS2	TRPC6 inhibitor -5.9 | HEK293 MPD ctr-2 inactive | HEK293 MPD ctr 2-2 inactive | TRPC4/MOR mod -8.5% | TRPC4 ctr inh 2 80% | TRPC6 inh conf 62% | TRPC6 act confirm inactive
N#Cc1ccc(-c2cn(-c3ccccc3)c3[n+]2CCCS3)cc1	TRPC6 inhibitor -6 | HEK293 MPD ctr-2 -214% | HEK293 MPD ctr 2-2 inactive | TRPC4/MOR mod -35% | TRPC4 ctr inh 2 38% | TRPC6 inh conf inactive | TRPC6 act confirm inactive
Cc1ccc(S(=O)(=O)Nc2cccc(NC(=O)CN3CCCCC3)c2)cc1	none
O=C(/C=C/c1ccc(N2CCC(c3ccccc3)=N2)cc1)c1ccccc1	TRPC6 activator 15 | HEK293 MPD ctr-2 350% | HEK293 MPD ctr 2-2 inactive | TRPC4/MOR mod 80% | TRPC4 ctr inh 2 inactive | TRPC6 inh conf inactive | TRPC6 act confirm 46%
CCCCOc1ccc(C(=O)OC(C)CN(C)C)cc1 (centres undefined)	TRPC6 activator 12.2 | HEK293 MPD ctr-2 217.5% | HEK293 MPD ctr 2-2 inactive | TRPC4/MOR mod 35.0% | TRPC4 ctr inh 2 34.5% | TRPC6 inh conf inactive | TRPC6 act confirm 102.0%
CCN(CC)c1ccc(C=C2C(=O)OC3(CCCC3)OC2=O)cc1	TRPC6 activator 54.1 | HEK293 MPD ctr-2 763.0% | HEK293 MPD ctr 2-2 inactive | TRPC4/MOR mod 116.0% | TRPC4 ctr inh 2 inactive | TRPC6 inh conf inactive | TRPC6 act confirm 295.0%
COC(=O)c1cc(S(=O)(=O)NCCN2CCOCC2)cn1C	none
COc1ccccc1/C=N/Nc1cc(C)nc2ccc(C)cc12	none
COc1ccc(CCNCC(O)COc2cccc(Br)c2)cc1OC (centres undefined)	none
CCCn1cc(CN2CCC(n3nccc3NC(=O)C(OC)c3ccccc3)CC2)c(C)n1 (centres undefined)	none
CCN1CCN(CCNC(=O)C2CCN(Cc3nc(-c4ccc(Cl)cc4)oc3C)CC2)CC1	none
CCOc1cc(S(=O)(=O)N2CCCCCC2)ccc1F	TRPC6 inhibitor -6.7 | TRPC4 spec 2 inactive | TRPC4 spec inactive | HEK293 MPD ctr 2-1 inactive | HEK293 MPD ctr-1 inactive | TRPC6 inh conf inactive | TRPC6 act confirm inactive
O=C(NC(=S)Nc1ccccc1N1CCCC1)c1ccc([N+](=O)[O-])cc1	none
NNc1ccc2c(C(F)(F)F)cc(C(F)(F)F)nc2n1	none
CN1CCS/C1=C/C=C1/SC(=S)N(Cc2ccccc2)C1=O	TRPC6 activator 19 | HEK293 MPD ctr-2 278% | HEK293 MPD ctr 2-2 inactive | TRPC4/MOR mod 49% | TRPC4 ctr inh 2 inactive | TRPC6 inh conf inactive | TRPC6 act confirm 112%
Cc1ccc(NC(=O)COC(=O)C2CCC2)cc1S(=O)(=O)N1CCCCC1	none
O=C(O)c1ccc2c(=O)n3c(nc2c1)/C(=C/c1ccccc1Br)CC3	none
CCCC(C)c1nnc(NC(=O)c2cc(C(=O)OC)cc([N+](=O)[O-])c2)s1 (centres undefined)	none
CCN(CC)CCSc1nnc2c3ccccc3n(Cc3ccccc3)c2n1	TRPC6 inhibitor -8.2 | TRPC4 spec 2 21% | TRPC4 spec 12% | HEK293 MPD ctr 2-1 inactive | HEK293 MPD ctr-1 -230% | TRPC6 inh conf 66% | TRPC6 act confirm inactive
CCOc1ccc(S(=O)(=O)N(CC(=O)N/N=C/c2ccc(-c3ccc([N+](=O)[O-])cc3)o2)c2ccccc2)cc1	TRPC6 inhibitor -5.13 | HEK293 MPD ctr-2 inactive | HEK293 MPD ctr 2-2 inactive | TRPC4/MOR mod inactive | TRPC4 ctr inh 2 inactive | TRPC6 inh conf inactive
Cc1ccc2nc(CSc3nnc(-c4ccco4)o3)cc(=O)n2c1	TRPC6 inhibitor -5.33 | HEK293 MPD ctr-2 inactive | HEK293 MPD ctr 2-2 inactive | TRPC4/MOR mod inactive | TRPC4 ctr inh 2 inactive | TRPC6 inh conf inactive
c1ccc(CNc2c3ccccc3nc3ccccc23)cc1	TRPC6 inhibitor -7.8, TRPC4 inh -7 | TRPC4 spec 2 60% | TRPC4 spec -23% | HEK293 MPD ctr 2-1 45% | HEK293 MPD ctr-1 -450% | TRPC6 inh conf inactive | TRPC6 act confirm inactive
CCC(C)NC(=S)Nc1ccc2nc(N3CCOCC3)cc(C)c2c1 (centres undefined)	none
Cc1cc(Cl)cc(C)c1OCCn1ccnc1	none
CSc1nnc2c(n1)OC(c1ccccn1)N(C(C)=O)c1ccccc1-2 (centres undefined)	none
Cn1c(N)c(-c2ccccc2)c2ccc([N+](=O)[O-])cc2c1=O	none

From PubChem
